We go through 23 compounds from ChEMBL document CHEMBL1765003, “Discovery of (1S,2R,3R)-2,3-dimethyl-2-phenyl-1-sulfamidocyclopropanecarboxylates: novel and highly selective aggrecanase inhibitors” (J Med Chem, 2011).

Assay [1] deals with Disintegrin and metalloproteinase domain-containing protein 17 (Homo sapiens, UniProt P78536). The assay can be described thus: Inhibition of human recombinant TACE after 60 mins by fluorescence plate reader. Summed up:
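rh-TACE at 80 ng/mL with 10 μM MCA-Pro-Leu-Ala-Gln-Ala-Val-Dpa-Arg-Ser-Ser-Ser-Arg-NH₂, in 100 mM Tris-HCl pH 7.5, 150 mM NaCl, 10 mM CaCl₂, 0.05% Brij-35. Inhibitor preincubated for 15 min at 25 °C. Fluorescence (ex 325/em 405 nm) read at 60 min. IC50 from three linear-range points; mean of ≥2.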

The species entered for assay [2] is Homo sapiens. The assay is described as follows: Selectivity ratio of IC50 for human recombinant MMP14 to IC50 for human recombinant aggrecanase 2.
The target in assay [3] is Matrix metalloproteinase-14 (Homo sapiens, UniProt P50281). The assay is described as follows: Inhibition of human recombinant MMP14 after 60 mins by fluorescence plate reader. Summed up:
(§1)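 Recombinant human enzyme at 20 ng/mL with 10 μM MOCAc-Lys-Pro-Leu-Gly-Leu-A2pr(Dnp)-Ala-Arg-NH₂, in 100 mM Tris-HCl pH 7.5, 150 mM NaCl, 10 mM CaCl₂, 0.05% Brij-35. Enzyme pretreated with inhibitor for 15 min at 25 °C, then substrate added. Fluorescence (ex 325, em 405 nm) read at 60 min. IC50 taken from three points in the linear range; mean of ≥2 determinations.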

In assay [4] the target is T1, Interstitial collagenase (Homo sapiens, UniProt P03956).
T1 sequence (P03956 whole entry): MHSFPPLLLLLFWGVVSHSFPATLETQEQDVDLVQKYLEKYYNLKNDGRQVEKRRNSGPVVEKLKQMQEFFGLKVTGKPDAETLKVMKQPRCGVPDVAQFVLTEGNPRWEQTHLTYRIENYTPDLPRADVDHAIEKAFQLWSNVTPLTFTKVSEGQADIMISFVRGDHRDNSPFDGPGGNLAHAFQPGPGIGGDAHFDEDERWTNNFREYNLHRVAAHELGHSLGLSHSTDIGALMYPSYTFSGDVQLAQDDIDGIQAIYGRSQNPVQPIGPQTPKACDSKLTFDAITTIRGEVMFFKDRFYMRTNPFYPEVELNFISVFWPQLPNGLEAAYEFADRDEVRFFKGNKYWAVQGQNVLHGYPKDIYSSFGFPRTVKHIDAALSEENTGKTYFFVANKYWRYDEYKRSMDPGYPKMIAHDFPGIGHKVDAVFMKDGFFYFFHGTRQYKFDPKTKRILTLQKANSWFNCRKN
The assay can be described thus: Inhibition of human recombinant MMP1 after 60 mins by fluorescence plate reader. The method, boiled down: as §1

Assay [5] concerns the target T2, A disintegrin and metalloproteinase with thrombospondin motifs 5 (Homo sapiens, UniProt Q9UNA0).
T2 sequence (Q9UNA0 whole entry): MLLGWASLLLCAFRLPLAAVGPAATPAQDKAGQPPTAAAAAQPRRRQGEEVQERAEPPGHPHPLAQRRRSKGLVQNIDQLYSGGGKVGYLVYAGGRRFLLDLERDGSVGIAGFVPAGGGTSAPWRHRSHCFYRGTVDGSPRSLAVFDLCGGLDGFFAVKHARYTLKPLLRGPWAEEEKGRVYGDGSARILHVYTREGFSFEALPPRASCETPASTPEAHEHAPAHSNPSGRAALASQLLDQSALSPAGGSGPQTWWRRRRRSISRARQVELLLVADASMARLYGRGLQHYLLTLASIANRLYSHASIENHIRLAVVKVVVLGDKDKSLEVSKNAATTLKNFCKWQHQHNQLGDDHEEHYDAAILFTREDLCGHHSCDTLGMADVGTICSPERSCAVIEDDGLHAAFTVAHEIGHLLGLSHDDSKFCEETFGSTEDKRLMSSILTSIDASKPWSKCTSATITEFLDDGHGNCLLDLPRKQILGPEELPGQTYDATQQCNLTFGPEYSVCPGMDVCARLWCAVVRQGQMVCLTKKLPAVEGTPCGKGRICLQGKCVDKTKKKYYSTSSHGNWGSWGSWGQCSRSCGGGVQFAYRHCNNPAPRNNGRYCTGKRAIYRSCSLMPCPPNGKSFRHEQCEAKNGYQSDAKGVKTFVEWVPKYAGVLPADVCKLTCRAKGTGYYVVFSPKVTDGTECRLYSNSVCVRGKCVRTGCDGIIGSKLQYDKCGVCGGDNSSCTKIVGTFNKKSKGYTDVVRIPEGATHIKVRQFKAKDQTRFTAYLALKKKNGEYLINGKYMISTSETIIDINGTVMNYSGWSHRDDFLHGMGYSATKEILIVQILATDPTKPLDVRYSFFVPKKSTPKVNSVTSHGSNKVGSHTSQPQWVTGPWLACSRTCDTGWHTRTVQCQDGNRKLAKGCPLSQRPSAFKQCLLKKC
The assay is described as follows: Inhibition of human recombinant aggrecanase 2 after 150 mins by fluorescence plate reader.

Assay [6] addresses T3, A disintegrin and metalloproteinase with thrombospondin motifs 4 (Homo sapiens, UniProt O75173).
T3 sequence (O75173 whole entry): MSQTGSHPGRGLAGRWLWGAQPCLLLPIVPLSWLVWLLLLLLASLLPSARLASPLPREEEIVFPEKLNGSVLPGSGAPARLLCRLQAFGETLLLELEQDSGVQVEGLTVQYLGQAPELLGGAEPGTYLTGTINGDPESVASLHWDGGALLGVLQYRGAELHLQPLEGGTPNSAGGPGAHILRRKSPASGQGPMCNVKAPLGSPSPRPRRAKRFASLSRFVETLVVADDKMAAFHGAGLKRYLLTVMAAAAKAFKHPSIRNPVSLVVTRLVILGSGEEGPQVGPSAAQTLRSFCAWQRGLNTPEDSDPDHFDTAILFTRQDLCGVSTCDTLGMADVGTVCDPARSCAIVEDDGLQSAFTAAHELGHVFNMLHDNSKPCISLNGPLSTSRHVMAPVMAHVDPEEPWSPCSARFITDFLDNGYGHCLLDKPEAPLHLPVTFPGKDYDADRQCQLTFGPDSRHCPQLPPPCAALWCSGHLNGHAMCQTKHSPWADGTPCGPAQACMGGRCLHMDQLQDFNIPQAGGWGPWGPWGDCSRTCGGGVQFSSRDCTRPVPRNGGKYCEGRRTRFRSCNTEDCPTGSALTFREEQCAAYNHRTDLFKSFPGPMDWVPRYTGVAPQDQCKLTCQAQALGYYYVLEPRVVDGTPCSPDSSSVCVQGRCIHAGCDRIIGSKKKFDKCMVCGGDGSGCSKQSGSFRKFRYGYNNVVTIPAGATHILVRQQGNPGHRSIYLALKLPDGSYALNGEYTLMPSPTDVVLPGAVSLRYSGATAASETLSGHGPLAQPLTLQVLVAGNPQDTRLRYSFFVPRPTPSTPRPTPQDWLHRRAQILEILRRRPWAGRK
The assay is described as follows: Inhibition of human recombinant aggrecanase 1 after 150 mins by fluorescence plate reader.

Chain of Disintegrin and metalloproteinase domain-containing protein 17 (P78536 whole entry, the tested form may be a part): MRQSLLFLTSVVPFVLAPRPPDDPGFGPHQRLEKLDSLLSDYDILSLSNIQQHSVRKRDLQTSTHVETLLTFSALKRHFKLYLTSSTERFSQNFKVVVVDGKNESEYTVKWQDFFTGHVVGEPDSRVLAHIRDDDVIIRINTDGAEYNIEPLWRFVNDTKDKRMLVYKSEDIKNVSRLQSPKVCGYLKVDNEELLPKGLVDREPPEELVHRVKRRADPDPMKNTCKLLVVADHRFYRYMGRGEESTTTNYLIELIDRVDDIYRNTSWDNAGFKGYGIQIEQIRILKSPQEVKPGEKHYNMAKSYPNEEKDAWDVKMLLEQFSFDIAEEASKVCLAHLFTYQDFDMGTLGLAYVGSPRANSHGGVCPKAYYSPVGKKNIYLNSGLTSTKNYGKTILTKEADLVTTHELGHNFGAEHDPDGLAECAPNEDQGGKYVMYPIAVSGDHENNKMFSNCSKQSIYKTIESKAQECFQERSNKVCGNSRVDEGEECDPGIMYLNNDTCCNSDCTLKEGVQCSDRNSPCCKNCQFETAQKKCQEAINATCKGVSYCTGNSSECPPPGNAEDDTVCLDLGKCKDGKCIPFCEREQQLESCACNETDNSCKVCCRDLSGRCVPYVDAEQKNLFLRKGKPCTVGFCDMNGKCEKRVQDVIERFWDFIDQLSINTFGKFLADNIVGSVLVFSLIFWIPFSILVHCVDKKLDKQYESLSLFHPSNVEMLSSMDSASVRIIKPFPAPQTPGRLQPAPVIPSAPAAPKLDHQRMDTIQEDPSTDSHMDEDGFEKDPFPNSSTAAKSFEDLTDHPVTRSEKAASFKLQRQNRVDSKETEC

As to `C[C@@H]1CN(S(=O)(=O)N[C@@]2(C(=O)O)[C@H](C)[C@@H]2c2ccccc2)CCN1c1ccc(Cl)cc1`, the IC50 (as a rule, the concentration that gives 50% inhibition) in assay [1] was above 10000 nM; in assay [3], 2100 nM; in assay [4] it was above 10000 nM; in assay [5] it was 37 nM. In addition, the Ratio IC50 in assay [2] worked out at 10.
In the case of `O=C(NO)[C@@H](NCC1CC1)[C@@H](Cc1cccc(O)c1)C(=O)N[C@H]1c2ccccc2C[C@H]1O`, the IC50 in assay [1] was 430 nM; in assay [3], above 10000 nM; in assay [4], above 10000 nM; in assay [6] it was 3 nM; in assay [5], 12 nM.
As to `CC1(C)C[C@@H](O)CN(S(=O)(=O)c2ccc(OCc3ccc(Cl)cc3Cl)cc2)[C@H]1C(=O)NO`, the figures for the IC50 in assay [6] and in assay [5] were 1.1 nM and 1.4 nM, respectively.
For the compound `C[C@@H]1[C@H](c2ccccc2)[C@]1(NS(=O)(=O)N1CCN(c2ccc(Cl)cc2)[C@@H](C)C1)C(=O)O`, the IC50 in assay [1] is above 10000 nM; in assay [3] it was 2500 nM; in assay [4], above 10000 nM; in assay [5], 47 nM. For the same compound, the Ratio IC50 in assay [2] turned out to be 10.
As for `C[C@@H]1[C@H](c2ccccc2)[C@]1(NS(=O)(=O)N1CCn2c(nc3ccccc32)C1)C(=O)O`, the IC50 in assay [1] was above 10000 nM; in assay [3] it was 2200 nM; in assay [4] it was above 10000 nM; in assay [5], 92 nM.
Take `C[C@@H]1[C@H](c2ccccc2)[C@]1(NS(=O)(=O)N1CCn2c(nc3ccc(F)cc32)C1)C(=O)O`: the IC50 in assay [1] is above 10000 nM; in assay [3], 240 nM; in assay [4] it was above 10000 nM; in assay [5], 100 nM.
With `C[C@@H]1CN(S(=O)(=O)N[C@@]2(C(=O)O)[C@H](C)[C@@H]2c2ccccc2)CCN1c1cc(C(C)(F)F)on1`, the IC50 in assay [1] was above 10000 nM; in assay [3], 1100 nM; in assay [4], 2600 nM; in assay [5], 130 nM.
As for `COc1ccc2c(c1)nc1n2CCN(S(=O)(=O)N[C@@]2(C(=O)O)[C@H](C)[C@@H]2c2ccccc2)C1`, the IC50 was above 10000 nM in assay [1], 4300 nM in assay [3], above 10000 nM in assay [4] and 330 nM in assay [5].
Turning to `Cc1cnn(-c2ccc(S(=O)(=O)N[C@@]3(C(=O)O)[C@H](C)[C@@H]3c3ccccc3)s2)c1`, the 50% inhibitory concentration (IC50) in assay [1] is above 10000 nM; in assay [3], 1.2 nM; in assay [4] it was below 300 nM; in assay [5], 19 nM.
In the case of `C[C@@H]1CN(S(=O)(=O)N[C@@]2(C(=O)O)[C@H](C)[C@@H]2c2ccccc2)CCN1c1ccc(C#N)s1`, the IC50 in assay [1] is above 10000 nM; in assay [3] it was 6000 nM; in assay [4] it was above 10000 nM; in assay [5], 33 nM.
With `O=C(NO)c1nc2ccccc2c2c1CN(c1ccc(OCc3ccccc3)cc1)C2=O`, the IC50 in assay [6] came to 210 nM; in assay [5], 950 nM.
As to `COc1cnn(-c2ccc(S(=O)(=O)N[C@@]3(C(=O)O)[C@H](C)[C@@H]3c3ccccc3)s2)c1`, the IC50 in assay [1] was determined as 1600 nM; in assay [3] it was 1.3 nM; in assay [4] it was 33 nM; in assay [5] it was 17 nM.
As for `C[C@@H]1[C@H](c2ccccc2)[C@]1(NS(=O)(=O)N1CCc2c(nc3cc(F)ccn23)C1)C(=O)O`, the IC50 was 6300 nM in assay [1], 2100 nM in assay [3], above 10000 nM in assay [4] and 17 nM in assay [5].
For the compound `C[C@@H]1[C@H](c2ccccc2)[C@]1(NS(=O)(=O)N1CCn2c(cc3cc(Cl)ccc32)C1)C(=O)O`, the IC50 in assay [1] is above 10000 nM; in assay [3] it was 420 nM; in assay [4], above 10000 nM; in assay [5] it was 39 nM.
For `C[C@@H]1[C@H](c2ccccc2)[C@]1(NS(=O)(=O)N1CCn2c(nc3cc(C#N)ccc32)C1)C(=O)O`, the half-maximal inhibitory concentration (IC50) in assay [1] was above 10000 nM; in assay [3], 4900 nM; in assay [4], above 10000 nM; in assay [5], 250 nM.
Take `C[C@@H]1[C@H](c2ccccc2)[C@]1(NS(=O)(=O)N1CCc2c([nH]c3cc(F)ccc23)C1)C(=O)O`: the IC50 in assay [1] is above 10000 nM; in assay [3] it was 98 nM; in assay [4] it was 2300 nM; in assay [5], 38 nM.
For the compound `C[C@@H]1[C@H](c2ccccc2)[C@]1(NS(=O)(=O)N1CCc2c(nc3cc(Cl)ccn23)C1)C(=O)O`, the IC50 in assay [1] is above 10000 nM; in assay [3], 270 nM; in assay [4], above 10000 nM; in assay [5] it was 21 nM.
In the case of `CC(C)(NC(=O)[C@H](CCC(=O)O)NC(=O)c1ccc(-c2ccccc2)cc1)c1ccccc1`, the figures for the concentration for half-maximal inhibition (IC50) in assay [6] and in assay [5] were 210 nM and 1100 nM, respectively.
In the case of `C[C@@H]1[C@H](c2ccccc2)[C@]1(NS(=O)(=O)c1cc2nn3cc(Cl)ccc3c2s1)C(=O)O`, the IC50 in assay [1] was above 10000 nM; in assay [3], 100 nM; in assay [4], 1300 nM; in assay [5], 29 nM.
For the compound `C[C@@H]1[C@H](c2ccccc2)[C@]1(NS(=O)(=O)N1CCn2c(nc3cc(F)ccc32)C1)C(=O)O`, the IC50 in assay [1] is above 10000 nM; in assay [3], 1100 nM; in assay [4] it was above 10000 nM; in assay [5], 20 nM.
On to `C[C@@H]1[C@H](c2ccccc2)[C@]1(NS(=O)(=O)c1cc2[nH]c3ccc(F)cc3c2s1)C(=O)O`, for which the IC50 in assay [1] stood at 1900 nM; in assay [3] it was 25 nM; in assay [4], 1300 nM; in assay [5], 10 nM.
With `C[C@@H]1[C@H](c2ccccc2)[C@]1(NS(=O)(=O)N1Cc2nc3cc(Cl)ccn3c2C1)C(=O)O`, the IC50 is above 10000 nM in assay [1], 280 nM in assay [3], 3700 nM in assay [4] and 66 nM in assay [5].
The matching figures for `C[C@@H]1[C@H](c2ccccc2)[C@]1(NS(=O)(=O)N1CCn2c(nc3cc(Cl)ccc32)C1)C(=O)O`: above 10000 nM, 610 nM, above 10000 nM and 60 nM.
